Assay outcomes deposited in PubChem BioAssay by Broad Institute.
RAD52 inh = RAD52 (human) annealing inhibition; AID 651710; recombinant RAD52 DNA annealing, FRET fluorescence; 360,000 tested, 0.46% active; P43351; inhibition, % at 18.7 µM;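 active = every replicate showing at least 50% inhibition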
Ecoli rRNA inh = inhibitors of bacterial rRNA selective over humanized ribosomes; E. coli WT GFP vs humanized-ribosome RFP mutants, fluorescence, 24 h; stronger effect = lower value; DMSO median 0, no signal -100; GFP signal change (wild-type ribosome), % (no concentration beside the values); 350,000 tested, 1.6% active; AID 720706;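 active = significant combined selectivity score with lowered wild-type GFP, culture density cut under 30%, mutant RFP and density less affected; inactive = any of these conditions unmet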
Cneo AK release = causes C. neoformans cell lysis. adenylate kinase release luminescence, 4 h; normalised: neutral wells 0, clomiphene wells 100. lysis activity, % at 15 µM. 360,000 tested, 0.2% active. AID 651654;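 active = mean lysis activity across replicates of at least 80%, whatever share of replicates individually reach that level; inactive = mean lysis activity below 80%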
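Test system: log-phase Cryptococcus neoformans yeast cells; Quantity: yeast cell density of 5 × 10^6 cells/mL; Buffer or medium: YPD; Doses: single compound concentration per well; Timing: 4 h at 37 °C static, read 1 h later; Measured by: AK luminescence; Read-out basis: lysis from increased AK signal; Control set: Clomiphene as positive control.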
PglD inh = blocks C. jejuni PglD acetyltransferase activity; AID 602405; inhibition, % at 12.5 µM; 360,000 tested, 0.098% active; purified PglD enzyme, DTNB colorimetric CoA detection; in the data active = inhibition above about 16%, passing the limit was not always enough
RAD54 branch = RAD54 (human) branch migration inhibition | Q92698 | RAD54 Holliday junction branch migration, FAM/BHQ fluorescence | inhibition, % at 10.4 µM | 360,000 tested, 0.14% active;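 active = mean normalized replicate activity at least 40 and at least half of replicates scoring 40 or more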;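 also: inhibitors cause a drop in the FAM fluorescence signal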
Target sequence (Q92698 whole entry, looked up): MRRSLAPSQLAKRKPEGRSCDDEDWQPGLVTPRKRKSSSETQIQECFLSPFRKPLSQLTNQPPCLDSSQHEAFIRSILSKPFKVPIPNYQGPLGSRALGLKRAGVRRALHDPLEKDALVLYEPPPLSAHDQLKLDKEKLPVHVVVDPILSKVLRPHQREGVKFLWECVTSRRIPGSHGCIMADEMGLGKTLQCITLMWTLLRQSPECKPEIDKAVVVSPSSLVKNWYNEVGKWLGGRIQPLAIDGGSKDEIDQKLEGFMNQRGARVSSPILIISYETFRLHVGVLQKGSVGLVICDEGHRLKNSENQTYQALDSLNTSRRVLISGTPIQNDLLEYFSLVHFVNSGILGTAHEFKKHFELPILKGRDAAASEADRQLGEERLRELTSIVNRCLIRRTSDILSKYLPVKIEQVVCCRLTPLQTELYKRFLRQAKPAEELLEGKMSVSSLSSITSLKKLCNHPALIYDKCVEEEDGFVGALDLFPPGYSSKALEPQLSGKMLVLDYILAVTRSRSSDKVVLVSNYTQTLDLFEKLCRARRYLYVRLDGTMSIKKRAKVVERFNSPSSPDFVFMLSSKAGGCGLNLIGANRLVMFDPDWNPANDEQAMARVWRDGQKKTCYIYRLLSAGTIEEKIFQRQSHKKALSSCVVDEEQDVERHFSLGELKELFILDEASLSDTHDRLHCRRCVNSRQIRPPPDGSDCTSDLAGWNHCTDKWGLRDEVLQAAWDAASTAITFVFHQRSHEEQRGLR
Of the large screens only hits and unclear results are named; the others gave an inactive call; ! = repeats disagree. Only some compounds are listed: those with a hit (about 1.9% of all), similar ones and a draw of the others.

Cc1ccc(C(=O)Cn2nnc3ccccc32)cc1	none (no result: RAD52 inh, Ecoli rRNA inh)
C[C@H](CO)N1C[C@H](C)[C@@H](CN(C)S(C)(=O)=O)Oc2c(NC(=O)CCCN(C)C)cccc2C1=O	none (no result: RAD52 inh, Cneo AK release, PglD inh, RAD54 branch)
CCc1ccc(NC(=S)Nc2ccc3cn[nH]c3c2)cc1	Ecoli rRNA inh -21 (no result: Cneo AK release, PglD inh, RAD54 branch)
COC(=O)C1=C(C)N(Cc2ccccc2C(F)(F)F)C(=NCc2ccc(C(F)(F)F)cc2)NC1c1ccc(Cl)cc1 (configuration not stated)	none (no result: Cneo AK release, PglD inh, RAD54 branch)
COc1ccc(OCC(=O)N2CCC(Cc3ccccc3)CC2)cc1	none
COCCCNC(=S)N/N=C/c1ccc2ccccc2c1	Ecoli rRNA inh -32 (no result: Cneo AK release, PglD inh, RAD54 branch)
CN1CCN(CC(O)COc2ccccc2)CC1 (configuration not stated)	none
O=C(NNc1nc2c(F)cccc2s1)c1cc(=O)c2ccccc2o1	Ecoli rRNA inh -51
Cc1ccc(Cl)cc1N1CCN(C(=O)Cc2c(C(=O)O)[nH]c3ccc(Cl)cc23)CC1	none (no result: Cneo AK release, PglD inh, RAD54 branch)
Cc1c(OC(C(=O)O)c2ccccc2)ccc2c(-c3ccccc3)cc(=O)oc12 (configuration not stated)	Ecoli rRNA inh -25 (no result: Cneo AK release, PglD inh, RAD54 branch)
O=C(NCC1CC1)[C@H]1[C@H](CO)[C@H]2Cn3c(ccc(-c4ccccc4F)c3=O)[C@@H]1N2Cc1cncnc1	none
COc1cccc(S(=O)(=O)Nc2ccc3c(c2)[C@H]2C[C@H](CC(=O)NCc4cccc(F)c4)O[C@@H](CO)[C@H]2O3)c1	Cneo AK release 94
C[C@H]1CN([C@@H](C)CO)C(=O)c2cc(NS(=O)(=O)c3ccc(F)cc3)ccc2O[C@@H]1CN(C)Cc1ccc(Oc2ccccc2)cc1	none
C[C@@H]1CN([C@@H](C)CO)C(=O)c2cc(/C=C/c3ccccc3)cnc2O[C@@H]1CN(C)C(=O)NC1CCCCC1	none
Nc1cc2sc(-c3ccc(C(=O)O)cc3)nc2cc1Cl	Ecoli rRNA inh -33
C[C@@H]1CCCCO[C@@H](CN(C)C(=O)Cc2ccccc2)[C@@H](C)CN([C@H](C)CO)C(=O)c2cc(NC(=O)CCCN(C)C)ccc2O1	none
O=C(Nc1ccc(Br)cc1)C1CC(c2c(F)cccc2Cl)=NO1 (configuration not stated)	none
C[C@@H]1CN([C@@H](C)CO)C(=O)c2cccc(NC(=O)c3ccncc3)c2O[C@@H]1CN(C)Cc1ccc(-c2ccccc2)cc1	Ecoli rRNA inh -19!
COc1ccc2c3c(n(C)c2c1)[C@@H](CO)N(C(=O)c1cnccn1)CC31CN(C(=O)c2ccncc2)C1	none (no result: RAD52 inh, Cneo AK release, PglD inh, RAD54 branch)
C[C@@H]1CN([C@H](C)CO)S(=O)(=O)c2ccc(-c3cccnc3)cc2O[C@H]1CN(C)CC1CCOCC1	none
C[C@@H]1CN([C@H](C)CO)C(=O)c2cccc(NC(=O)Nc3ccccc3)c2O[C@@H]1CN(C)Cc1ccc(C(=O)Nc2ccccc2N)cc1	none
COc1ccc(-n2c(-c3ccc(Cl)cc3)c[n+]3c2CCCCC3)cc1	Ecoli rRNA inh -32
C[C@H](CO)N1C[C@H](C)[C@H](CN(C)S(=O)(=O)c2cn(C)cn2)Oc2ncc(/C=C/c3ccccc3)cc2C1=O	Cneo AK release 97!
Cc1cc(C)n2nc(N)c(N=Nc3ccccc3)c2n1	none (no result: Cneo AK release, PglD inh, RAD54 branch)
CN1CCN(C(=O)C[C@@H]2CC[C@@H]3[C@H](COC[C@H](O)CN3Cc3cccc(F)c3)O2)CC1	none
C[C@H]1CN([C@@H](C)CO)S(=O)(=O)c2ccc(C#CC3CC3)cc2O[C@@H]1CN(C)C(=O)c1ccccc1	none
C[C@@H]1CN([C@H](C)CO)C(=O)c2cccc(NC(=O)c3ccncc3)c2O[C@@H]1CN(C)Cc1ccc(-c2ccccc2)cc1	Cneo AK release 101
CCc1ccc(NC(=S)/N=C(\N)Nc2nc(C)c3cc(CC)ccc3n2)cc1	none (no result: Cneo AK release, PglD inh, RAD54 branch)
Cc1cccc(NC(=O)c2n[nH]c([N+](=O)[O-])c2Br)c1C	Ecoli rRNA inh -29
COc1ccc(CNC(=O)/C=C/[C@H]2O[C@@H](n3cnc4c(NC(=O)c5ccccc5)ncnc43)[C@H](O)[C@@H]2O)cc1	none
Cc1[nH]c2ccccc2c1/C=N/Nc1nncn1N	Ecoli rRNA inh -30 (no result: Cneo AK release, PglD inh, RAD54 branch)
O=C(C[C@H]1CC[C@@H]2[C@H](COC[C@H](O)CN2C(=O)Nc2ccc(F)cc2)O1)NCCCN1CCOCC1	none
O=C(c1csc(Nc2cccc3ccccc23)n1)N1CCCC1	Ecoli rRNA inh -32
COC(=O)c1sc(-c2ccc(C(C)(C)C)cc2)cc1NC(=O)COCC(=O)O	none
COc1ccc(COC[C@]23Oc4ccccc4[C@H]([C@H]2COC(=O)c2ccc([N+](=O)[O-])cc2)N(C(=O)CC(C)=O)C(=O)N3C)cc1	none (no result: Ecoli rRNA inh, PglD inh, RAD54 branch)
CSc1nsc(NN)n1	Ecoli rRNA inh -33
CN(Cc1c(C(=O)N/N=C/c2c(F)cccc2Cl)nnn1-c1nonc1N)c1ccccc1	Ecoli rRNA inh -21.6
COc1ccc(C2CC(c3ccc4ccccc4c3)=NN2C(=O)CN2CCC(C(N)=O)CC2)cc1 (configuration not stated)	Ecoli rRNA inh -48
CN(C[C@H]1N[C@@H](CO)[C@H]1c1ccc(-c2cccc(F)c2)cc1)S(C)(=O)=O	Cneo AK release 99
C[C@@H]1CN([C@H](C)CO)C(=O)c2cc(NC(=O)Nc3ccc4c(c3)OCO4)ccc2O[C@H]1CN(C)S(=O)(=O)c1ccccc1	none
C[C@H]1CN([C@@H](C)CO)C(=O)c2cccc(NC(=O)c3ccncc3)c2O[C@@H]1CN(C)S(=O)(=O)c1ccc(Cl)cc1	none
Cc1ccc(C)c(NC2=C(Cl)C(=O)OC2OC(=O)c2ccco2)c1 (configuration not stated)	Ecoli rRNA inh -28
Cc1noc(C)c1S(=O)(=O)N(C)C[C@H]1OCCCC[C@@H](C)Oc2ccc(NC(=O)CCCCCC(=O)Nc3ccccc3N)cc2C(=O)N([C@@H](C)CO)C[C@@H]1C	Cneo AK release 97
COc1cccc(C#Cc2cnc3c(c2)C(=O)N([C@H](C)CO)C[C@@H](C)[C@@H](CN(C)C(=O)C2CCOCC2)O3)c1	Cneo AK release 81
CNC(=S)N(CCc1c(C)[nH]c2ccccc12)Cc1ccco1	Ecoli rRNA inh -20.0 (no result: Cneo AK release, PglD inh, RAD54 branch)
COc1cc(CN2CC(=O)N(c3cccc(Cl)c3C)C2=S)cc(OC)c1OC	none
C[C@H](CO)N1C[C@H](C)[C@@H](CN(C)C)Oc2ccc(NC(=O)CCC(F)(F)F)cc2CC1=O	none
CSc1ccccc1NC(=O)C1CC(c2c(F)cccc2Cl)=NO1 (configuration not stated)	Ecoli rRNA inh -25
COc1cccc(C(=O)OCCCN(C)C)c1	none (no result: Cneo AK release, PglD inh, RAD54 branch)
O=C(NCc1cc(F)cc(F)c1)[C@@H]1[C@@H](CO)[C@@H]2Cn3c(cccc3=O)[C@H]1N2C(=O)c1ccccn1	none (no result: Cneo AK release, PglD inh, RAD54 branch)
Nc1ccc2ccccc2c1N=Nc1ccccc1	Ecoli rRNA inh -31
CC1CC(Nc2ccccc2)c2ccccc2N1C(=O)c1ccco1 (configuration not stated)	Ecoli rRNA inh -28
N#Cc1ccccc1CSc1nc2ccc(NC(=O)c3ccccc3C(=O)O)cc2s1	Ecoli rRNA inh -23 (no result: Cneo AK release, PglD inh, RAD54 branch)
O=S(=O)(CCSc1nc2ccccc2o1)c1nc2ccccc2s1	Ecoli rRNA inh -32!
COCc1cc(C)nc(SCC[N+](C)(C)CC(=O)Nc2ccccc2)c1C#N	none
